Screening results deposited in PubChem BioAssay by The Scripps Research Institute Molecular Screening Center.
OX1R antag-1 – human HCRTR1 antagonism; O43613; CHO/OX1R cells, Fluo-8 calcium fluorescence, orexin A; inhibition, % at 5 µM; 330,000 compounds, 0.43% hits;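 active = inhibition above its plate's threshold, mean inhibition of all tested compounds on the plate plus 3 SD, cut at about 37% in these data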
Target sequence (O43613 whole entry, looked up): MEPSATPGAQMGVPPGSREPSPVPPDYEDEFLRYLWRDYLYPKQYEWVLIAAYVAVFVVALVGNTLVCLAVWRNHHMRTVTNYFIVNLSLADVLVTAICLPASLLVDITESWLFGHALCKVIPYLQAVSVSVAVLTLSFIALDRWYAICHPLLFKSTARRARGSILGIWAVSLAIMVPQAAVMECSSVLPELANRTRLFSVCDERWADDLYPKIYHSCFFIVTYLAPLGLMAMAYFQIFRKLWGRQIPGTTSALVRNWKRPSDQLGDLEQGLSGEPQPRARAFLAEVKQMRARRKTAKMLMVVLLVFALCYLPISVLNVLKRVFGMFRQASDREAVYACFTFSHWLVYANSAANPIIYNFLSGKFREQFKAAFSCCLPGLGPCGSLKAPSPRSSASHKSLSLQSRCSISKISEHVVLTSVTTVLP
GPR7 antagonist – human neuropeptides B/W receptor 1 antagonism | P48145 | inhibition, % at 4.4 µM | GPR7-expressing cells, fluorescence antagonist assay | 290,000 compounds, 1.1% hits; in the data active = inhibition above about 16%, passing the limit was not always enough;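 note: cells stimulated with the agonist NPW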
OX1R antag-2 – OX1R (human) antagonism. OX1R-expressing cells, FRET antagonist read-out. O43613. 330,000 compounds, 1.8% hits. inhibition, % at 6.6 µM. AID 485270; in the data active = inhibition mostly above about 38%, no sharp cut-off; inactive = mostly below about 40%
CHO parental Ca – counter-screen for OX1R antagonists: effect in parental CHO cells. parental CHO-K1, ATP-induced calcium, Fluo-8 fluorescence. inhibition, % at 5.6 µM. 330,000 compounds, 0.63% hits. AID 463079;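 active = inhibition above that plate's mean sample inhibition plus 3 SD, cut at about 26% in these data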
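material = parental CHO cells | also added = ATP as calcium-mobilizing challenge | dosing = single point at 5.6 µM | detection = intracellular calcium via Fluo-8 no-wash fluorescent dye | read-out = % inhibition | benchmarks = low control ATP plus DMSO, high control DMSO only | repeats = one well per compound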
GalR3 antag – antagonists of human GalR3. inhibition, % at 3 µM. HEK293 GalR3-CNG cAMP membrane potential fluorescence; galR3 body fused to GalR1 C-terminus. 360,000 compounds, 0.44% hits. O60755;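 active = inhibition above the screen-wide average plus 3 SD, cut at about 13% in these data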;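 note: forskolin and galanin both at EC90 stimulate the cells; cAMP rise reported by CNG channel membrane potential dye signal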
Target sequence (O60755 1-299 limits assumed): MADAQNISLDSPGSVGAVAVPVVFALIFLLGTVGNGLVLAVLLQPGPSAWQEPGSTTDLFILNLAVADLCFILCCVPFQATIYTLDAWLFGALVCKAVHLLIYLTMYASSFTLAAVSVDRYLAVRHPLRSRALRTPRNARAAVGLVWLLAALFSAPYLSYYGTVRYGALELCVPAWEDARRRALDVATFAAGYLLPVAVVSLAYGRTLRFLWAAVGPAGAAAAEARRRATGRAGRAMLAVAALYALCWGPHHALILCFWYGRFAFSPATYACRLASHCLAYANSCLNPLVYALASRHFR
OX1R HTRF conf – confirmation of human orexin 1 receptor antagonists, HTRF format. OX1R-expressing cells, HTRF antagonist assay. 1,800 compounds, 49% hits. inhibition, % at 6.6 µM. AID 492964. shares compounds with OX1R antag-2; in the data active = inhibition above about 55%;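 note: CHO cells expressing OX1R stimulated with orexin A at about EC80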
CHO-K1 HTRF cnt – counter-screen: parental CHO-K1 HTRF response; inhibition, % at 6.6 µM; 1,800 compounds, 48% hits; shares compounds with OX1R antag-2; parental CHO-K1 cells, HTRF counterscreen; in the data active = inhibition above about 17%
Numbers stand for hits. A selection: hits, their analogues and other compounds. The true share with any hit is near 3.1%.

What do the screens show for `NC(=O)CNC(=O)[C@@H]1CC2(CC(c3cccc([N+](=O)[O-])c3)=NO2)CN1C(=O)c1ccccc1` (some centres not stated)?
OX1R antag-1: inactive; GPR7 antagonist: inactive; OX1R antag-2: inactive; CHO parental Ca: inactive; GalR3 antag: inactive

What do the screens show for `C/C(=N\Nc1ccc([N+](=O)[O-])cc1)c1ccc(C#N)cc1`?
OX1R antag-1: inactive; GPR7 antagonist: inactive; OX1R antag-2: inactive; CHO parental Ca: inactive; GalR3 antag: inactive

What do the screens show for `CC(NC(=O)COC(=O)c1ccc([N+](=O)[O-])s1)c1ccccc1` (configuration not stated)?
OX1R antag-1: inactive; GPR7 antagonist: inactive; OX1R antag-2: 81; CHO parental Ca: inactive; GalR3 antag: inactive; OX1R HTRF conf: inactive; CHO-K1 HTRF cnt: 17

What do the screens show for `CNC(=O)c1nc(C)n(-c2ccc([N+](=O)[O-])cc2)n1`?
OX1R antag-1: inactive; GPR7 antagonist: inactive; OX1R antag-2: inactive; CHO parental Ca: inactive; GalR3 antag: inactive

How did O=C(CSc1nc2ccc(Nc3nc(N4CCOCC4)nc(N4CCOCC4)n3)cc2s1)Nc1ccccc1 do in these assays?
GalR3 antag: inactive

What do the screens show for `COc1ccc(NC2=C(NC(C)=O)C(=O)c3ccccc3C2=O)cc1`?
OX1R antag-1: inactive; GPR7 antagonist: inactive; OX1R antag-2: 97; CHO parental Ca: inactive; GalR3 antag: inactive; OX1R HTRF conf: 78; CHO-K1 HTRF cnt: 96

What do the screens show for `O=C(CC1SC(N2CCCC2)=NC1=O)Nc1ccc(C(=O)NCc2ccc(F)cc2)cc1` (configuration not stated)?
GalR3 antag: inactive

What do the screens show for `COC(=O)C1=C(C)N(CC(C)C)C(=S)NC1c1cccc(F)c1` (configuration not stated)?
GalR3 antag: inactive

What do the screens show for `O=C(O)CCC(=O)Nc1nc2nc(-c3ccccc3)cc(-c3ccccc3)n2n1`?
OX1R antag-1: inactive; GPR7 antagonist: inactive; OX1R antag-2: 109; CHO parental Ca: inactive; GalR3 antag: inactive; OX1R HTRF conf: inactive; CHO-K1 HTRF cnt: inactive

How did O=C(C1CCCO1)N1CCN(S(=O)(=O)c2cccc3nsnc23)CC1 (configuration not stated) do in these assays?
OX1R antag-1: inactive; GPR7 antagonist: inactive; OX1R antag-2: 96; CHO parental Ca: inactive; GalR3 antag: inactive; OX1R HTRF conf: inactive; CHO-K1 HTRF cnt: 56

Results for NCCCC[C@@H]1NC(=O)c2cc([N+](=O)[O-])cc(I)c2SC[C@@H](C(N)=O)NC(=O)[C@H](CCC(N)=O)NC1=O ?
OX1R antag-1: inactive; GPR7 antagonist: inactive; OX1R antag-2: inactive; CHO parental Ca: inactive; GalR3 antag: inactive

How did COc1cccc(CNC(=O)[C@H]2CCCN2C(=O)[C@H]2CCCN2C(=O)c2ccc(OC(F)(F)F)cc2)c1 do in these assays?
GalR3 antag: inactive

Results for CCN=C(N/N=C/c1ccc([N+](=O)[O-])cc1)SC ?
OX1R antag-1: inactive; GPR7 antagonist: inactive; OX1R antag-2: 88; CHO parental Ca: inactive; GalR3 antag: inactive; OX1R HTRF conf: inactive; CHO-K1 HTRF cnt: 51

What do the screens show for `N#CC(=C1C=C(Br)C(=NO)C=C1Cl)c1cccc2ccccc12`?
GalR3 antag: inactive

What do the screens show for `OC(c1ccc(Cl)c(F)c1)c1ncc(-c2ccc(F)cc2)[nH]1` (configuration not stated)?
GalR3 antag: inactive

How did CCCS(=O)(=O)NC(=O)C1(C)CCN(C(=O)c2ccco2)C1 (configuration not stated) do in these assays?
GalR3 antag: inactive

Results for O=C(CSc1nnc2nnc3ccccc3n12)N1CCOCC1 ?
OX1R antag-1: inactive; GPR7 antagonist: inactive; OX1R antag-2: 94.0; CHO parental Ca: inactive; GalR3 antag: inactive; OX1R HTRF conf: 72.2; CHO-K1 HTRF cnt: 102.8

What do the screens show for `CCCCNC(=O)C[C@@H]1C[C@@]2(C(=O)OC)CCCCC=C2N(Cc2ccc3c(c2)OCO3)C1=O`?
GalR3 antag: inactive

How did Nc1c([N+](=O)[O-])cc(-c2cnc[nH]2)cc1[N+](=O)[O-] do in these assays?
OX1R antag-1: inactive; GPR7 antagonist: inactive; OX1R antag-2: 102; CHO parental Ca: inactive; GalR3 antag: inactive; OX1R HTRF conf: 61; CHO-K1 HTRF cnt: 102

What do the screens show for `O=C(NC1CC1)C1CCN(S(=O)(=O)c2cc([N+](=O)[O-])ccc2Cl)CC1`?
OX1R antag-1: inactive; OX1R antag-2: inactive; CHO parental Ca: inactive; GalR3 antag: inactive

How did COc1ccccc1NC(=O)COC(=O)c1ccc([N+](=O)[O-])s1 do in these assays?
OX1R antag-1: inactive; GPR7 antagonist: inactive; OX1R antag-2: 91; CHO parental Ca: inactive; GalR3 antag: 13; OX1R HTRF conf: inactive; CHO-K1 HTRF cnt: 48

Results for COC(=O)Nc1nn(-c2ccc(OC)cc2)c(=O)c(C#N)c1C ?
OX1R antag-1: inactive; GPR7 antagonist: inactive; OX1R antag-2: 166.3; CHO parental Ca: inactive; GalR3 antag: inactive; OX1R HTRF conf: 59.2; CHO-K1 HTRF cnt: 91.0

What do the screens show for `COc1cc(/C=C2\SC(=S)N(NS(=O)(=O)c3ccccc3)C2=O)cc(OC)c1OC`?
OX1R antag-1: inactive; GPR7 antagonist: inactive; OX1R antag-2: inactive; CHO parental Ca: inactive; GalR3 antag: inactive

Results for COCCN(C(=O)COC(=O)c1ccc2ccccc2c1)c1c(N)n(Cc2ccccc2)c(=O)[nH]c1=O ?
GalR3 antag: inactive

Results for CCOC(=O)c1c(COC(=O)c2ccco2)nc2ccccc2[n+]1[O-] ?
OX1R antag-1: inactive; GPR7 antagonist: inactive; OX1R antag-2: 106.8; CHO parental Ca: inactive; GalR3 antag: inactive; OX1R HTRF conf: inactive; CHO-K1 HTRF cnt: 28.2

What do the screens show for `CC(=O)N(C)C1=C(O)c2ccccc2C(=O)C1=O`?
OX1R antag-1: inactive; GPR7 antagonist: inactive; OX1R antag-2: 83.4; CHO parental Ca: inactive; GalR3 antag: inactive; OX1R HTRF conf: inactive; CHO-K1 HTRF cnt: 93.5

How did CCN(CC)C(=O)C1=C(C)N(Cc2ccc(C(C)(C)C)cc2)C(=O)C(CC(=O)NC2CCCC2)C1 (configuration not stated) do in these assays?
GalR3 antag: inactive

Results for O=C(Nc1ccc2nc(-c3ccc(Br)o3)[nH]c2c1)c1cccs1 ?
OX1R antag-1: inactive; GPR7 antagonist: inactive; OX1R antag-2: 82.7; CHO parental Ca: inactive; GalR3 antag: inactive; OX1R HTRF conf: inactive; CHO-K1 HTRF cnt: inactive

How did CCc1cc2c(nc1CC)CCCN2S(=O)(=O)c1ccc(F)cc1 do in these assays?
GalR3 antag: inactive

What do the screens show for `CC(C)CCNC(=O)CN(Cc1ccc(F)cc1)C(=O)CCC(=O)Nc1ccccn1`?
OX1R antag-1: inactive; GPR7 antagonist: inactive; OX1R antag-2: inactive; CHO parental Ca: inactive; GalR3 antag: inactive

Results for CC1(C(=O)Nc2ccc3c(c2)OCO3)CCN1Cc1csc2ccccc12 (configuration not stated) ?
GalR3 antag: inactive
